For 16 compounds, inhibition, Ki and IC50 results are on record in ChEMBL document CHEMBL3124809, “Back pocket flexibility provides group II p21-activated kinase (PAK) selectivity for type I 1/2 kinase inhibitors” (J Med Chem, 2014).

pIC50, pKi: −log10 of the molar value.

The target in test [1] is Misshapen-like kinase 1 (Homo sapiens) (UniProt Q8N4C8). Put plainly: Inhibition of MINK1 (unknown origin) at 10 uM.
The target in test [2] is T1, Tyrosine-protein kinase JAK3 (Homo sapiens) (UniProt P52333).
T1 sequence (whole entry): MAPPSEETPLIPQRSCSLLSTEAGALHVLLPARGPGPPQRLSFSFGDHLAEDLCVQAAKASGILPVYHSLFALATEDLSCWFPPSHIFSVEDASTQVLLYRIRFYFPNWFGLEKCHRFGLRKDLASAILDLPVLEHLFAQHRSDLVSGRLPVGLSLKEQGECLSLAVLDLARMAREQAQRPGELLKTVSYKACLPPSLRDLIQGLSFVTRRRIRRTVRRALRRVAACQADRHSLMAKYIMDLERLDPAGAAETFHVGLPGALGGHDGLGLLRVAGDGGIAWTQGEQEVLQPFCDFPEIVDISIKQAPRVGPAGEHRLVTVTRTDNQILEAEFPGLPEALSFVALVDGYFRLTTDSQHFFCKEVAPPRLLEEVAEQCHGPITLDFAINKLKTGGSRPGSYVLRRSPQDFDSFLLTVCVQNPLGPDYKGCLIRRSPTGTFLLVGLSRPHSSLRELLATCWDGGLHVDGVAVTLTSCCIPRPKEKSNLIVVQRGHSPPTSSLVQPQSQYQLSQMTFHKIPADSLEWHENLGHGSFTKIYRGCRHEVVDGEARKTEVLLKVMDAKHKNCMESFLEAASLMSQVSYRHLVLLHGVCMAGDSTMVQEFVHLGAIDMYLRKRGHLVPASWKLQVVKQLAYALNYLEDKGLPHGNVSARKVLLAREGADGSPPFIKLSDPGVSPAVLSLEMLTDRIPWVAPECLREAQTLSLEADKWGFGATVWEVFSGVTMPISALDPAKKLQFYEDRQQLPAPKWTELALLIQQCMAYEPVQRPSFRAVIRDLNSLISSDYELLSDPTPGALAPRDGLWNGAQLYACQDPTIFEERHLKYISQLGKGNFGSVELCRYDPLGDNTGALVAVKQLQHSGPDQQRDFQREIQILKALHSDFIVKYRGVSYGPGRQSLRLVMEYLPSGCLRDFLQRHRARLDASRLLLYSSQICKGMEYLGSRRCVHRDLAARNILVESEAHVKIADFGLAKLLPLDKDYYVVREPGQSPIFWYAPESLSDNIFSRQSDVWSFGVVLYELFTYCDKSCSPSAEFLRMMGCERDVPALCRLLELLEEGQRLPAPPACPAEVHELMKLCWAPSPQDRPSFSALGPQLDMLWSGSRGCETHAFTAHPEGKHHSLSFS
In words: Inhibition of JAK3 (unknown origin) at 10 uM.

Test [3] has as its target T2, Serine/threonine-protein kinase PAK 4 (Homo sapiens, UniProt O96013). Put plainly: Binding affinity to N-terminal GST-tagged recombinant human PAK4 kinase domain expressed in Escherichia coli using KKRNRRLSVA as substrate preincubated for 10 mins followed by ATP addition measured after 60 mins by FRET-based Z'Lyte assay.
Target sequence in this assay (O96013 whole entry, the tested form may be a part): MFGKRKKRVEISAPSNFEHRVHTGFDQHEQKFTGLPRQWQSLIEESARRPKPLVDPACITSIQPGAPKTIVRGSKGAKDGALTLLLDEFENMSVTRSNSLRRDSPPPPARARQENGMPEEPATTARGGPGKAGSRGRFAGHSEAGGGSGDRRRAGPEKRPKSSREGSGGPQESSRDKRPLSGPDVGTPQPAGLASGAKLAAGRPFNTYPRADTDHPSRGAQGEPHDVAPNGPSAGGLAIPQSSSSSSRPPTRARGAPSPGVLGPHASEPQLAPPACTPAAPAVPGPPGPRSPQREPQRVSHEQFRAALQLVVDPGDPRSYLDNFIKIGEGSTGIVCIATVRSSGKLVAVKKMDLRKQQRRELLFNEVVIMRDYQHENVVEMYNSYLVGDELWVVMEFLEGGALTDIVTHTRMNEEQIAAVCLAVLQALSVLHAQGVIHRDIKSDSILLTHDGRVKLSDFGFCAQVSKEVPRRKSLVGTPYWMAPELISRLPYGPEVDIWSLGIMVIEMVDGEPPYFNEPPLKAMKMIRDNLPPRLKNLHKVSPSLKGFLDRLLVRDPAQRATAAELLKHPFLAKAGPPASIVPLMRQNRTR
The target of test [4] is Serine/threonine-protein kinase PAK 1 (Homo sapiens, UniProt Q13153). In words: Binding affinity to N-terminal GST-His-tagged recombinant human PAK1 kinase domain expressed in Escherichia coli BL21 using KKRNRRLSVA as sustrate preincubated for 10 mins followed by ATP addition measured after 60 mins by FRET-based Z'Lyte assay.
Serine/threonine-protein kinase PAK 1, sequence (Q13153 whole entry, the tested form may be a part): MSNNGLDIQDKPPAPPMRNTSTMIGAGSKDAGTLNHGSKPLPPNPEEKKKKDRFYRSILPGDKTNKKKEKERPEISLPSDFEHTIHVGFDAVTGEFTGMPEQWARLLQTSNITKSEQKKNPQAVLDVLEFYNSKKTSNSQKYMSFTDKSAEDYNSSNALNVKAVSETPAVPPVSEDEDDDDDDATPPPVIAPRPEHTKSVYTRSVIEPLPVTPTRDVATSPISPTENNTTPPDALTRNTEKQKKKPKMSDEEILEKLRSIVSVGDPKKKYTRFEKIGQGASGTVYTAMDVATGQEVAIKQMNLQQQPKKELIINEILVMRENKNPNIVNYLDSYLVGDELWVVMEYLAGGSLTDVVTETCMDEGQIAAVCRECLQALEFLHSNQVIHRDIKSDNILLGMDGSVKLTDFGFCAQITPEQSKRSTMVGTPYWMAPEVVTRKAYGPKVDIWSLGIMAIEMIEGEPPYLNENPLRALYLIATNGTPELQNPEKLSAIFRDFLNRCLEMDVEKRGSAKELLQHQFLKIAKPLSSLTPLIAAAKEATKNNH
Test [5] concerns the target Mitogen-activated protein kinase kinase kinase kinase 4 (Homo sapiens) (UniProt O95819). In words: Inhibition of MAP4K4 (unknown origin) at 10 uM.
Test [6] addresses T2, Serine/threonine-protein kinase PAK 4. As to conditions: 10 uM.
Target sequence in this assay (O96013 whole entry, looked up, the tested form may be a part): as the sequence (O96013 whole entry, the tested form may be a part) above
Test [7] addresses Mitogen-activated protein kinase kinase kinase kinase 5 (Homo sapiens) (UniProt Q9Y4K4). Put plainly: Inhibition of KHS1 (unknown origin) at 10 uM.
The target in test [8] is Mitogen-activated protein kinase kinase kinase 14 (Homo sapiens) (UniProt Q99558). Put plainly: Inhibition of NIK (unknown origin) at 10 uM.
Mitogen-activated protein kinase kinase kinase 14 (Homo sapiens), sequence (Q99558 whole entry, looked up): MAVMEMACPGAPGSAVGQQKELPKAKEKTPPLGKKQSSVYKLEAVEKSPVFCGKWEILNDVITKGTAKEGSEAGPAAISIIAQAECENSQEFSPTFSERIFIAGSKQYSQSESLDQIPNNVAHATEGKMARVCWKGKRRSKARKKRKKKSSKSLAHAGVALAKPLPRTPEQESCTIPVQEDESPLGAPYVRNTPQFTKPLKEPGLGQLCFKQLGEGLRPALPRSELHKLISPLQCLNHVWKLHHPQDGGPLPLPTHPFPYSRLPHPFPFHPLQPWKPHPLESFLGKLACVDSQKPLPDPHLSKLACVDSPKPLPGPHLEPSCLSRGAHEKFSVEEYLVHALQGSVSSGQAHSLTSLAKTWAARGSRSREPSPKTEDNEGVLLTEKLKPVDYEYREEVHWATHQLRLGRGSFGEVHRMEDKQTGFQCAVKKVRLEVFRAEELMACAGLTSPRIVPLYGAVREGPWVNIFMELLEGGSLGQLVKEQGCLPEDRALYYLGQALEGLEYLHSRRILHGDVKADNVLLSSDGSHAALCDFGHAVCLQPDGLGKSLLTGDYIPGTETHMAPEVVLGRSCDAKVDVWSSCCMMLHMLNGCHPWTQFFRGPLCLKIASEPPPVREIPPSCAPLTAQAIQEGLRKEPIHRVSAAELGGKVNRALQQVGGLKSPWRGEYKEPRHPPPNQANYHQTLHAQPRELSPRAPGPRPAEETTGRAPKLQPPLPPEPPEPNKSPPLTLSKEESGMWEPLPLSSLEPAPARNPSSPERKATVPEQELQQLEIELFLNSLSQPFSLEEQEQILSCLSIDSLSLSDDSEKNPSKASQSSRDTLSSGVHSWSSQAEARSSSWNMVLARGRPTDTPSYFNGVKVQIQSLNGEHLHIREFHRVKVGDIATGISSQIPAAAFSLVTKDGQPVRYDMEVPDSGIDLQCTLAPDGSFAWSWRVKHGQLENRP
The nature of test [9]: Cytotoxicity against human MDA-MB-436 cells assessed as reduction in cell viability after 24 to 48 hrs by Celltiter-glo luminescence assay. The test is classed as functional, cell-based. In a few lines:
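Cells sparsely plated in 96-well plates and allowed to adhere, then given DMSO or compound (0.1, 1, 10, 50 μM) for 24 and 48 h. Metabolically active cells quantified by CellTiter-Glo luminescence. MDA-MB-436 grown in DMEM/10% FBS; MCF10A PIK3CA (one endogenous H1047R allele) in DMEM/F12 with 5% horse serum, insulin, hydrocortisone.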
(Cellular ATP, detected with luciferase, serves as a proxy for viable cell number.)

In test [10] the target is T2, Serine/threonine-protein kinase PAK 4. Put plainly: Inhibition of PAK4 (unknown origin) at 1 uM.
Target sequence in this assay (O96013 whole entry, looked up, the tested form may be a part): as the sequence (O96013 whole entry, the tested form may be a part) above
Test [11] concerns the target T1, Tyrosine-protein kinase JAK3 (Homo sapiens). In words: Inhibition of JAK3 (unknown origin) at 1 uM.
Test [12] addresses Mitogen-activated protein kinase kinase kinase 14 (Homo sapiens) (UniProt Q99558). In words: Inhibition of NIK (unknown origin) at 1 uM.
Test [13] deals with Misshapen-like kinase 1 (Homo sapiens) (UniProt Q8N4C8). In words: Inhibition of MINK1 (unknown origin) at 1 uM.
The target of test [14] is Mitogen-activated protein kinase kinase kinase kinase 4 (Homo sapiens) (UniProt O95819). Put plainly: Inhibition of MAP4K4 (unknown origin) at 1 uM.
Test [15] addresses Mitogen-activated protein kinase kinase kinase kinase 5 (Homo sapiens) (UniProt Q9Y4K4). Put plainly: Inhibition of KHS1 (unknown origin) at 1 uM.

Mitogen-activated protein kinase kinase kinase kinase 5 (Homo sapiens), sequence (Q9Y4K4 whole entry, looked up): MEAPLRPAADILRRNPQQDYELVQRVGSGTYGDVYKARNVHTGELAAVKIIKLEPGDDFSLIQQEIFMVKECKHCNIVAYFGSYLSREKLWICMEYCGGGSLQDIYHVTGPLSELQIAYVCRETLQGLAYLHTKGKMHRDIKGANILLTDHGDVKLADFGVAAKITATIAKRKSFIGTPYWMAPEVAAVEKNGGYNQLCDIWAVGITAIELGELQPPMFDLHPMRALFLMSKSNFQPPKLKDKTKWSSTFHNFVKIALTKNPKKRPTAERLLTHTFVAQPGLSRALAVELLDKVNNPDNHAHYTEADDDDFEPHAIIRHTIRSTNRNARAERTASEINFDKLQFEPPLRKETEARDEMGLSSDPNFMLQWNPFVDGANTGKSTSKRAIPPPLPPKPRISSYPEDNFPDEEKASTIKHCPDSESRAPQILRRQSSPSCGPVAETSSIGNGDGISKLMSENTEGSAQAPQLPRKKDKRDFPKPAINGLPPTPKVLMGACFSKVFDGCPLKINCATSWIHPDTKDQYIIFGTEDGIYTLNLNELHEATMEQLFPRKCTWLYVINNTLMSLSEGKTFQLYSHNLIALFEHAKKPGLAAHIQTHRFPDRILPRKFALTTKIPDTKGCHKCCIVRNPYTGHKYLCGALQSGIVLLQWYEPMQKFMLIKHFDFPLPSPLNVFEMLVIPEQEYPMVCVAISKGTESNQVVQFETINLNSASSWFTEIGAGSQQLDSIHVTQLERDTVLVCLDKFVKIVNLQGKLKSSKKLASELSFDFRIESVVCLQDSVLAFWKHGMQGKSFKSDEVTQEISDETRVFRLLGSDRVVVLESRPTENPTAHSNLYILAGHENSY
Misshapen-like kinase 1 (Homo sapiens), sequence (Q8N4C8 whole entry, looked up): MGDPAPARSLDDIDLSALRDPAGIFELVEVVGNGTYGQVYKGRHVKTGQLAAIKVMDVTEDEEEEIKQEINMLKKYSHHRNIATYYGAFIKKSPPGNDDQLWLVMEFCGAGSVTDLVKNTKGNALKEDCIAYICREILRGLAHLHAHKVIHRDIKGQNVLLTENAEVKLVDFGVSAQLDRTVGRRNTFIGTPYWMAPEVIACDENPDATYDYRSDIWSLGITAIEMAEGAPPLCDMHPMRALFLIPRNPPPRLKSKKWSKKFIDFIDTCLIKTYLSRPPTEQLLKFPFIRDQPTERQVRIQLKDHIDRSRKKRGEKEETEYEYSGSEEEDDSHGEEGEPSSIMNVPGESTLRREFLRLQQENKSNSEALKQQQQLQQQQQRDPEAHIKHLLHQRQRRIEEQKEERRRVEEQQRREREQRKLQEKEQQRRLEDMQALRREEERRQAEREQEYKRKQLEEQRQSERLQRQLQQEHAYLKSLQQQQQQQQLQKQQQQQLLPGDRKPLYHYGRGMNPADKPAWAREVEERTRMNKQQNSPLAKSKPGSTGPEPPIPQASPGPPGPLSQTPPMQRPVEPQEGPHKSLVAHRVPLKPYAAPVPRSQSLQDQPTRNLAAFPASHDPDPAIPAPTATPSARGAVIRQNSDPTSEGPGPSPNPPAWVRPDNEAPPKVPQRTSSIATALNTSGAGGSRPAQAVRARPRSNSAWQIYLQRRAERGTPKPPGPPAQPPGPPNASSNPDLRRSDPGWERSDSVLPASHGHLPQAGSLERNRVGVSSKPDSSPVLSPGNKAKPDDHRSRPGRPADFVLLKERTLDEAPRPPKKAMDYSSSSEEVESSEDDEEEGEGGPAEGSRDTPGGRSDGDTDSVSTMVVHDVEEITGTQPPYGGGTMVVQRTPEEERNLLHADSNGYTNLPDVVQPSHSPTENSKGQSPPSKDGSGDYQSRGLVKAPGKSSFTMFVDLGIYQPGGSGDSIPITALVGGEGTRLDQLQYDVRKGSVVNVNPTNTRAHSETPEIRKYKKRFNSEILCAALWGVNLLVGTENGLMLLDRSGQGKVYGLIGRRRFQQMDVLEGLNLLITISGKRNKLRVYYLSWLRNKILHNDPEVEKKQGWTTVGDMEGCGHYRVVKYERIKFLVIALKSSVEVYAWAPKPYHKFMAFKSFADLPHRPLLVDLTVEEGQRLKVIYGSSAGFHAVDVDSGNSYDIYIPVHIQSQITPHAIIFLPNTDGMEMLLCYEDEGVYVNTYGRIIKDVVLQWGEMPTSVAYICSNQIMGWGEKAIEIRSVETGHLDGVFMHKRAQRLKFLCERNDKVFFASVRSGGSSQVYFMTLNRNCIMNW

The term inhibition denotes the drop in the measured response relative to a control, in per cent. What is called pKi is −log10 of the Ki, conventionally taken in molar units. On to `COCCNc1nc2ccc(C#CC(C)(C)O)cc2n1-c1ccnc(N)n1`, for which the inhibition came to 32% in test [1]; 31% in test [2]; 40% in test [5]; 97% in [6]; 88% in [7]; 84% in test [8]. Further, the pKi in test [3] is 6.85; in test [4] it was below 5.35.

`Cc1nc2ccc(C#CC3(O)CCCOC3)cc2n1-c1ncnc(N)n1` (racemic): the pKi in test [3] is below 5.54; in test [4], below 5.35.

For `Cc1nc2ccc(C#C[C@@]3(O)C[C@@H]4CC[C@H]3C4)cc2n1-c1ncnc(N)n1` (racemic), the pKi in [3] was 6.72; in test [4], below 5.35.

The term pIC50 denotes the IC50 on a negative log10 scale, so that one unit is a factor of ten. Consider `Cc1nc(Nc2n[nH]c3c2CN(C(=O)N[C@H](CN(C)C)c2ccccc2)C3(C)C)c2sccc2n1` [PF-03758309], for which the pIC50 in test [9] is 9.10.

For `Cc1nc2ccc(C#C[C@@](C)(O)c3nccs3)cc2n1-c1ncnc(N)n1`, the results for the pKi in test [3] and in [4] were 6.22 and below 5.35, respectively.

For the compound `Cc1cc([C@](C)(O)C#Cc2ccc3nc(C)n(-c4ncnc(N)n4)c3c2)no1`, the pKi in test [3] is 7.49; in test [4], below 5.35.

In the case of `Cc1nc2ccc(C#CC(C)(C)O)cc2n1-c1ncnc(N)n1`, the inhibition in test [10] was found to be 34%; in test [11], 2%; in test [12], 68%; in test [13], 27%; in [14], 31%; in [15], 81%. Also, the pKi was 6.30 in test [3] and 4.82 in test [4].

`CCNc1nc2ccc(C#CC(C)(C)O)cc2n1-c1ncnc(N)n1`: the results for the pKi in test [3] and in [4] were 7.22 and below 5.35, respectively.

With `CC(C)(O)C#Cc1ccc2cnn(-c3ccnc(N)n3)c2c1`, the pKi in [3] was 6.92; in [4], below 5.35.

In the case of `Cc1nc2ccc(C#CC3(O)CCCCC3)cc2n1-c1ncnc(N)n1`, the inhibition in [10] is 91%; in [11], -2%; in test [12] it was 56%; in [13], 6%; in test [14] it was 4%; in test [15], 44%. For the same compound, the pKi in test [3] is 7.17.

On to `Cc1nc2ccc(C#CC(C)(C)CO)cc2n1-c1ncnc(N)n1`, for which the pKi is below 5.54 in [3] and below 5.35 in [4].

For `Cc1nc2ccc(C#CC(C)(O)CC3CC3)cc2n1-c1ncnc(N)n1` (racemic), the pKi was 6.17 in test [3] and below 5.35 in test [4].

For `Cc1nc2ccc(C#CC(C)(O)c3ncccn3)cc2n1-c1ncnc(N)n1` (racemic), the values for the pKi in test [3] and in [4] were below 5.54 and below 5.35, respectively.

With `CC(C)(O)C#Cc1ccc2cnn(-c3cc(N)ncn3)c2c1`, the negative-log Ki (pKi) in test [3] was 5.89; in test [4], below 5.35.

In the case of `Cc1nc2ccc(C#CC3(O)COC3)cc2n1-c1ncnc(N)n1`, the pKi in test [3] is below 5.54; in test [4], below 5.35.

In the case of `Cc1nc2ccc(C#CC(C)(O)CO)cc2n1-c1ncnc(N)n1` (racemic), the pKi in test [3] was below 5.54; in [4], below 5.35.
